One experiment deals with MCF7. Kind of experiment: Inhibition of growth of MCF7 cells. As to conditions: Homo sapiens. It counts as functional, cell-based.
For a further experiment, the target named is Tubulin. Briefly: Inhibition of tubulin polymerization. It counts as functional, Homo sapiens. The method, boiled down: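 Tubulin 10 µM in 0.8 M monosodium glutamate (pH 6.6), preincubated 15 min at 30 °C with varying drug, chilled on ice, then GTP added to 0.4 mM. Turbidity followed at 350 nm for 20 min at 30 °C. Extent of assembly measured and IC50 derived.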

In the next experiment the target is Tubulin (Homo sapiens) (UniProt P68371+Q9H4B7+P0DPH7+P68366+Q13509+Q71U36+P04350+Q3ZCM7+P07437+P68363+Q9BQE3+Q6PEY2+Q13885+Q9BVA1+Q9BUF5). Briefly: Displacement of [3H]colchicine from tubulin. As to conditions: concentration not given here. It counts as protein-complex assay. The method, boiled down:
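[3H]Colchicine 5.0 µM with 1.0 µM tubulin and 5.0 µM inhibitor, incubated 10 min at 37 °C. Result given as % inhibition of colchicine binding.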

In a further experiment the test system is SCLC. Kind of experiment: Inhibition of growth of SCLC cells. It counts as functional, cell-based. The conditions noted are these: Homo sapiens.
Experiment [1] has as its target Heat shock protein HSP 90-alpha (Homo sapiens) (UniProt P07900). Briefly: Binding affinity to Hsp90-alpha by fluorescent polarization assay. In outline: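 Fluorescence polarization competition with recombinant Hsp90α (30 nM) and GM-BODIPY (fluorescent geldanamycin, 5 nM) in 20 mM K-HEPES pH 7.3, 50 mM KCl, 5 mM MgCl2, 20 mM Na2MoO4, 0.01% NP40, 0.1 mg/mL bovine gamma globulin, 2 mM DTT. Shaken 24 h at 4 °C, mP read. EC50 = competitor concentration displacing 50% of probe.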

Calls of active or inactive are those of the source. The calls are words filed in the database; no cut-off is given here.

In the case of `COC(=O)c1[nH]c2cc(OC)ccc2c1Sc1ccccc1`, the results for the IC50 in the experiment on MCF7 and against Tubulin were over 2500 nM and over 40000 nM, respectively.

As to `COC(=O)c1[nH]c2cccc(OC)c2c1Sc1ccccc1`, the IC50 with MCF7 is over 2500 nM; against Tubulin, over 40000 nM.

On to `COC(=O)c1[nH]c2ccc([N+](=O)[O-])cc2c1Sc1cc(OC)c(OC)c(OC)c1`, for which the IC50 came out at 120 nM in the experiment on MCF7 and 4500 nM against Tubulin. In addition, at Tubulin (Homo sapiens), the inhibition is 32%.

With `CCOC(=O)c1[nH]c2ccc(OC)cc2c1Sc1cccc(OC)c1`, the IC50 with MCF7 was determined as 280 nM; on Tubulin it was 3100 nM; in the experiment on SCLC, 584 nM. Moreover, on Tubulin (Homo sapiens), the inhibition came out at 39%.

For `CC(C)(C)OC(=O)c1[nH]c2ccccc2c1Sc1ccccc1`, the figures for the IC50 in the experiment with MCF7 and against Tubulin were over 2500 nM and over 40000 nM, respectively.

Turning to `O=C(OCc1ccccc1)c1[nH]c2ccccc2c1Sc1ccccc1`, the IC50 was over 2500 nM with MCF7 and over 40000 nM against Tubulin.

With `COC(=O)c1[nH]c2cc(OC)c(OC)cc2c1Sc1cc(OC)c(OC)c(OC)c1`, the IC50 is 1600 nM with MCF7 and over 40000 nM against Tubulin.

Turning to `CCOC(=O)c1[nH]c2ccccc2c1Sc1ccc(OC)cc1`, the 50% inhibitory concentration (IC50) with MCF7 was over 2500 nM; against Tubulin, over 40000 nM; in the experiment with SCLC it was over 10000 nM.

On to `CCOC(=O)c1[nH]c2cc(OC)c(OC)cc2c1Sc1ccccc1`, for which the IC50 in the experiment with MCF7 was over 2500 nM; on Tubulin, 14000 nM.

For `CCOC(=O)c1[nH]c2cc(OC)c(OC)cc2c1Sc1cc(OC)c(OC)c(OC)c1`, the figures for the IC50 in the experiment with MCF7 and against Tubulin were 1000 nM and 22000 nM, respectively.

As to `CCOC(=O)c1[nH]c2cc(OC)c(OC)cc2c1S(=O)(=O)c1ccccc1`, the results for the IC50 in the experiment with MCF7 and on Tubulin were over 2500 nM and over 40000 nM, respectively.

As to `CCCCOC(=O)c1[nH]c2ccccc2c1Sc1ccccc1`, the figures for the IC50 with MCF7 and against Tubulin were over 2500 nM and over 40000 nM, respectively.

With `CC(C)OC(=O)c1[nH]c2ccccc2c1Sc1ccccc1`, the IC50 in the experiment on MCF7 is over 2500 nM; against Tubulin it was 18000 nM.

As to `COC(=O)c1[nH]c2ccc(Cl)cc2c1S(=O)(=O)c1ccccc1OC`, the IC50 was over 2500 nM in the experiment with MCF7 and over 40000 nM at Tubulin.

With `CCOC(=O)c1[nH]c2ccc(OC)cc2c1Sc1cc(OC)c(OC)c(OC)c1`, the values for the half-maximal inhibitory concentration (IC50) with MCF7 and against Tubulin were 46 nM and 2400 nM, respectively. This compound gave an inhibition at Tubulin (Homo sapiens) of 71%.

Turning to `CC(C)CCOC(=O)c1[nH]c2ccccc2c1Sc1ccccc1`, the 50% inhibitory concentration (IC50) in the experiment on MCF7 is over 2500 nM; at Tubulin, over 40000 nM.

With `CCC(C)OC(=O)c1[nH]c2ccccc2c1Sc1ccccc1` (centres undefined), the IC50 in the experiment on MCF7 is over 2500 nM; against Tubulin, over 40000 nM.

Consider `COC(=O)c1[nH]c2ccc(OC)cc2c1S(=O)(=O)c1ccccc1`, for which the half-inhibitory concentration (IC50) with MCF7 is over 2500 nM; against Tubulin it was over 40000 nM.

In the case of `COC(=O)c1[nH]c2ccc(Cl)cc2c1S(=O)(=O)c1ccc(OC)cc1`, the IC50 in the experiment with MCF7 is over 2500 nM; against Tubulin, over 40000 nM.

Consider `COC(=O)c1[nH]c2ccc(Cl)cc2c1Sc1cc(OC)c(OC)c(OC)c1`, for which the inhibition on Tubulin (Homo sapiens) turned out to be 57%. Besides, the outcome in experiment [1] was inactive.

Turning to `COC(=O)c1[nH]c2ccc(Cl)cc2c1S(=O)(=O)c1cccc(OC)c1`, the IC50 is over 2500 nM with MCF7, 31000 nM at Tubulin and over 10000 nM with SCLC.

As to `CCOC(=O)c1[nH]c2ccc(OC)cc2c1Sc1ccc(OC)cc1`, the concentration for half-maximal inhibition (IC50) is over 2500 nM in the experiment with MCF7, over 40000 nM at Tubulin and over 10000 nM in the experiment with SCLC.

As to `CCCOC(=O)c1[nH]c2ccccc2c1Sc1ccccc1`, the IC50 with MCF7 is over 2500 nM; against Tubulin it was over 40000 nM.

Take `CCOC(=O)c1[nH]c2ccc(Cl)cc2c1Sc1cc(OC)c(OC)c(OC)c1`: the values for the half-inhibitory concentration (IC50) in the experiment with MCF7, against Tubulin and with SCLC were 110 nM, 2200 nM and 93 nM, respectively. The compound also showed an inhibition on Tubulin (Homo sapiens) of 53%.

Turning to `CCOC(=O)c1[nH]c2ccccc2c1Sc1ccccc1OC`, the 50% inhibitory concentration (IC50) was over 2500 nM with MCF7 and 12000 nM against Tubulin.

Turning to `CCOC(=O)c1[nH]c2ccccc2c1Sc1cccc(OC)c1`, the 50% inhibitory concentration (IC50) in the experiment on MCF7 amounted to 150 nM; on Tubulin it was 2900 nM; with SCLC, 585 nM. The inhibition on Tubulin (Homo sapiens) is 48%.

On to `CCOC(=O)c1[nH]c2ccc(OC)cc2c1Sc1ccccc1OC`, for which the concentration for half-maximal inhibition (IC50) in the experiment on MCF7 worked out at 350 nM; against Tubulin, 16000 nM; in the experiment on SCLC, 2200 nM.

On to `COC(=O)c1[nH]c2ccc(Cl)cc2c1Sc1ccccc1OC`, for which the IC50 with MCF7 was 1300 nM; against Tubulin it was 4200 nM; in the experiment with SCLC, 7000 nM. This compound showed an inhibition at Tubulin (Homo sapiens) of 34%.

With `COC(=O)c1[nH]c2ccc(Cl)cc2c1Sc1cccc(OC)c1`, the half-inhibitory concentration (IC50) was found to be 330 nM with MCF7, 1800 nM against Tubulin and 3200 nM in the experiment with SCLC. Also, the inhibition at Tubulin (Homo sapiens) was found to be 53%.

In turn, `CCOC(=O)c1[nH]c2ccccc2c1Sc1cc(OC)c(OC)c(OC)c1` came in with an inhibition at Tubulin (Homo sapiens) of 51%.

As for `COC(=O)c1[nH]c2ccc(Cl)cc2c1Sc1cc(OC)cc(OC)c1`, the results for the IC50 in the experiment with MCF7, against Tubulin and in the experiment on SCLC were 34 nM, 2200 nM and 18 nM, respectively. Moreover, the inhibition at Tubulin (Homo sapiens) was 82%.
